Assay [1] addresses T1, Kappa-type opioid receptor (Homo sapiens, UniProt P41145). In words: Displacement of [3H]U69593 form human kappa opioid receptor expressed in CHO cells. The class given is cell-based. In general terms: Displacement assays read how much labelled ligand stays bound in the presence of the test substance.
For assay [2], the system named is CHO. As to the kind of experiment: Ratio of Ki for human mu opioid receptor to Ki for human kappa opioid receptor expressed in CHO cells. The class given is cell-based.
Assay [3] deals with T2, Mu-type opioid receptor (Homo sapiens, UniProt P35372). In words: Displacement of [3H]DAMGO form human mu opioid receptor expressed in CHO cells. The class given is cell-based.
T2 sequence (P35372 whole entry): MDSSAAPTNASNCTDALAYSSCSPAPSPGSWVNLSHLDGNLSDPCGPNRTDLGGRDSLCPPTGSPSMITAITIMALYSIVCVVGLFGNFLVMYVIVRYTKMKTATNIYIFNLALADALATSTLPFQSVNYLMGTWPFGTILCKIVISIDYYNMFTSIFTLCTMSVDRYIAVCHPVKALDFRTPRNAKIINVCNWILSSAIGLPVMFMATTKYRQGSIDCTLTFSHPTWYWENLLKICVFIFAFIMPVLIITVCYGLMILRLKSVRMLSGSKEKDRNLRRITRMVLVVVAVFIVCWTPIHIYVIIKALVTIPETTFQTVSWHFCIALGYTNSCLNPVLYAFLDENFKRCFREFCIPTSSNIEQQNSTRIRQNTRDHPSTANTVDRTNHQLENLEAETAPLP
For assay [4], the target named is Delta-type opioid receptor (Homo sapiens, UniProt P41143). In words: Displacement of [3H]Naltrindole form human delta opioid receptor expressed in CHO cells. The class given is cell-based. In short, it runs like this: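 Membranes from CHO cells stably expressing the human receptor incubated with 12 concentrations of compound and 0.2 nM [3H]naltrindole in 50 mM Tris–HCl, pH 7.5, with 10 mM MgCl2 and 0.5 mM PMSF, for 3 h at 25 °C. Filters were soaked in 0.1% PEI before filtration and scintillation counting. IC50 came from log-probit fit, and Ki = IC50/(1 + [radioligand]/Kd).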
Chain of Delta-type opioid receptor (P41143 whole entry): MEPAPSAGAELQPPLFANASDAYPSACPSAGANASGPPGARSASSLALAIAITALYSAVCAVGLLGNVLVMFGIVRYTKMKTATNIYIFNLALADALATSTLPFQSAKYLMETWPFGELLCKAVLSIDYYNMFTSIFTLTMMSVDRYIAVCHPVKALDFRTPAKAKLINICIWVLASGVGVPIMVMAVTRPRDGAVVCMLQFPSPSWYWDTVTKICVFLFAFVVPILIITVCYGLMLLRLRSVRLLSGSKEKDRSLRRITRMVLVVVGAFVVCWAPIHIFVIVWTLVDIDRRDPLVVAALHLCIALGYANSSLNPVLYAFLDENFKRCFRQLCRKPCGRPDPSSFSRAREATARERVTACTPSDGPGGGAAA

Assay [5] has as its system CHO. In words: Ratio of Ki for human delta opioid receptor to Ki for human kappa opioid receptor expressed in CHO cells. The class given is cell-based.
In assay [6] the target is T2, Mu-type opioid receptor. In words: Activity at human cloned mu opioid receptor expressed in CHO cells assessed as inhibition of DAMGO-induced [35S]GTPgammaS binding. The class given is functional, cell-based.
In assay [7] the target is T1, Kappa-type opioid receptor. As to the kind of experiment: Activity at human cloned kappa opioid receptor expressed in CHO cells by [35S]GTPgammaS binding assay. The class given is functional, cell-based. (GTPγS resists hydrolysis and so accumulates on activated G proteins.)
Assay [8] concerns the target T2, Mu-type opioid receptor. In words: Activity at human cloned mu opioid receptor expressed in CHO cells by [35S]GTPgammaS binding assay. The class given is functional, cell-based.
Assay [9] addresses Mu-type opioid receptor (Cavia porcellus, UniProt P97266). In words: Displacement of [3H]DAMGO form mu opioid receptor in guinea pig brain.
The nature of assay [10]: Displacement of [3H]Naltrindole form delta opioid receptor in guinea pig brain. Also on record: species or system Cavia porcellus. In a few lines: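 Guinea pig brain membrane protein incubated with 12 concentrations of compound and 0.2 nM [3H]naltrindole in 50 mM Tris–HCl, pH 7.5, with 10 mM MgCl2 and 0.5 mM PMSF, for 3 h at 25 °C. Samples filtered onto polyethyleneimine-soaked glass fiber filters, washed, and counted by scintillation. IC50 came from log-probit fit, and Ki = IC50/(1 + [radioligand]/Kd).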

Assay [11] addresses Kappa-type opioid receptor (Cavia porcellus, UniProt P41144). In words: Displacement of [3H]U69593 form kappa opioid receptor in guinea pig brain.
For a further assay, the species on record is Cavia porcellus. In words: Ratio of Ki for delta opioid receptor to Ki for kappa opioid receptor in guinea pig brain.
Assay [12] addresses T1, Kappa-type opioid receptor. As to the kind of experiment: Activity at human cloned kappa opioid receptor expressed in CHO cells assessed as inhibition of U50488-induced [35S]GTPgammaS binding. The class given is functional, cell-based.

The values below come from ChEMBL document CHEMBL1139291, “Syntheses and opioid receptor binding properties of carboxamido-substituted opioids” (Bioorg Med Chem Lett, 2009).

pEC50, pIC50, pKi: −log10 of the molar value.

Chain of Kappa-type opioid receptor (Cavia porcellus, UniProt P41144) (P41144 whole entry): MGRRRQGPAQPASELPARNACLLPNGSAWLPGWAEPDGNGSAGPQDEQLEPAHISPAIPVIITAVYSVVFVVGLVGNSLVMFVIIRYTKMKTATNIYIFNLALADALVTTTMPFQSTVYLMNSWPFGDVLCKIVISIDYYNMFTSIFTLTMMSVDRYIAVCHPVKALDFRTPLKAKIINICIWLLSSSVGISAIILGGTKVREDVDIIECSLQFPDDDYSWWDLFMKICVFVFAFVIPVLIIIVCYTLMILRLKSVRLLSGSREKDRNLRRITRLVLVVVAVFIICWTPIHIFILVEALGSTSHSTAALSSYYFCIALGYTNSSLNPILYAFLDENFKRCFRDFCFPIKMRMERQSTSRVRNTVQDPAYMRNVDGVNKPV
Chain of Mu-type opioid receptor (Cavia porcellus, UniProt P97266) (P97266 whole entry): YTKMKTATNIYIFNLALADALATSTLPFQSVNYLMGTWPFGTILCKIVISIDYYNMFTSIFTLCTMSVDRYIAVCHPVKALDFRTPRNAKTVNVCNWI
T1 sequence (P41145 whole entry): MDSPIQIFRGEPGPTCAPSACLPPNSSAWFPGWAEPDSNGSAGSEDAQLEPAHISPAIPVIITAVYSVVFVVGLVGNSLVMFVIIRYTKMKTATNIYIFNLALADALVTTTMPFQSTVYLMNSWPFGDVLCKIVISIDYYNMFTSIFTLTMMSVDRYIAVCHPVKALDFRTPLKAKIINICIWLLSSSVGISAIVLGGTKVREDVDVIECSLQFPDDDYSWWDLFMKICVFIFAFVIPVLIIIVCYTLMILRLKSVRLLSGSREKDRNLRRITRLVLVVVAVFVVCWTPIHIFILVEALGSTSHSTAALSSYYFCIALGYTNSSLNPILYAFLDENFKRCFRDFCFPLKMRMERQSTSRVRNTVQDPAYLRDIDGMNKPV

Usually pKi stands for −log10 of the Ki, conventionally taken in molar units. A low value points to a high Ki. Consider `C=CCN1CC[C@]23c4c5ccc(C(N)=O)c4O[C@@H]2[C@@H](O)C=C[C@H]3[C@H]1C5`, for which the results for the negative logarithm of the Ki (pKi) (in assay [1]; on Mu-type opioid receptor [3]; in assay [4]) were 7.00, 7.74 and less than 5.00, respectively. Also, the Ratio Ki in the assay on CHO [2] stood at 0.2.
For the compound `CN(C)C[C@H]1CCCC[C@]1(O)c1cccc(O)c1` (relative stereo) [O-DESMETHYL TRAMADOL], the pKi in [1] was 6.35; in assay [4] it was 5.54.
For `C=C1CC[C@@]2(O)[C@H]3Cc4ccc(C(N)=O)c5c4[C@@]2(CCN3CC2CC2)[C@H]1O5`, the pKi in [1] was 8.68; at Mu-type opioid receptor [3], 8.59; in assay [4], 7.17. Moreover, the Ratio Ki turned out to be 1 with CHO [2] and 32 in the assay on CHO [5].
`CC(C)=CCN1CC[C@@]2(C)c3cc(O)ccc3C[C@@H]1[C@@H]2C` (relative stereo): the values for the pKi in assay [1] and in assay [4] were 8.52 and 6.74, respectively.
As for `C=CCN1CC[C@]23c4c5ccc(O)c4O[C@H]2[C@@H](O)C=C[C@H]3[C@H]1C5` [NALORPHINE], the pKi in assay [1] is 9.42; at Mu-type opioid receptor [3] it was 9.72; in [4] it was 6.92. Also, the results for the Ratio Ki with CHO [2] and with CHO [5] were 0.5 and 320, respectively.
One may read the pIC50 as the negative decadic logarithm of the IC50, by convention in mol/L. One may read the pEC50 as the EC50 on a negative log10 scale, so that one unit is a factor of ten. A lower pEC50 goes with a high EC50. On to `NC(=O)c1ccc2c(c1)[C@@]13CCCC[C@@]1(O)[C@@H](C2)N(CC1CCC1)CC3`, for which, at Mu-type opioid receptor [6], the negative-log IC50 (pIC50) is 7.52. For the same compound, the pKi was 9.41 in [1], 9.82 on Mu-type opioid receptor [3] and 7.85 in assay [4]. In addition, the Ratio Ki is 0.38 in the assay with CHO [2] and 40 in the assay on CHO [5]. For the same compound, in assay [7], the negative-log EC50 (pEC50) is 8.42.
With `CC1C2Cc3ccc(C(N)=O)cc3C1(C)CCN2C` (stereo not drawn), on Mu-type opioid receptor [6], the pIC50 is 7.60. Further, the values for the pKi (in assay [1]; at Mu-type opioid receptor [3]; in assay [4]) were 7.72, 8.80 and 6.49, respectively. The compound also had a pEC50 at Mu-type opioid receptor [8] of 7.62. Moreover, the figures for the Ratio Ki in the assay with CHO [2] and in the assay on CHO [5] were 0.08 and 17, respectively.
For the compound `C[C@@H]1[C@@H]2Cc3ccc(C(N)=O)cc3[C@@]1(C)CCN2C[C@@H]1CCCO1`, the values for the negative-log Ki (pKi) (on Mu-type opioid receptor [9]; in assay [10]; in [11]) were 10.28, 8.70 and 10.05, respectively. This compound also gave a pEC50 in assay [7] of 7.52.
In turn, `CC1C2Cc3ccc(C(N)=O)cc3C1(C)CCN2CC1CC1` (stereo not drawn) showed a pKi in assay [4] of 8.28.
`C[C@H]1[C@@H]2Cc3ccc(O)cc3[C@]1(C)CCN2C` [METAZOCINE]: the negative logarithm of the Ki (pKi) in assay [1] is 8.00; on Mu-type opioid receptor [3], 8.42; in assay [4], 6.85. Also, the pEC50 at Mu-type opioid receptor [8] was 7.40; in [7] it was 6.92. The Ratio Ki in the assay with CHO [2] came out at 0.4; in the assay on CHO [5] it was 14.
Consider `C[C@@H]1[C@@H]2Cc3ccc(C(N)=O)cc3[C@@]1(C)CCN2C[C@H]1CCCO1`, for which the pKi on Mu-type opioid receptor [9] was 8.54; in [10] it was 7.47; in assay [11], 8.55. In assay [7], this compound had a pEC50 of 6.77.
With `CN1CC[C@]23c4c5ccc(C(N)=O)c4O[C@H]2[C@@H](O)C=C[C@H]3[C@H]1C5`, the values for the pKi (at Mu-type opioid receptor [9]; in [10]; in assay [11]) were 7.47, 5.72 and 5.70, respectively. For the same compound, the Ratio Ki in the assay filed under Cavia porcellus was 1.
`C[C@H]1[C@H]2C(=O)c3ccc(O)cc3[C@]1(C)CCN2CC1CC1` [KETAZOCINE]: the pIC50 on Mu-type opioid receptor [6] is 6.89. The negative-log EC50 (pEC50) at Mu-type opioid receptor [8] was 7.68; in assay [7], 8.48. Moreover, the pKi is 7.70 in [10] and 9.00 in [11].
Consider `CC1C2Cc3ccc(O)cc3[C@@]1(C)CCN2C[C@@H]1CCCO1` (single isomer, unassigned), for which the negative-log IC50 (pIC50) on Mu-type opioid receptor [6] was 7.77. In addition, the pKi on Mu-type opioid receptor [9] is 9.72; in assay [10], 8.44; in assay [11], 10.05. In addition, the pEC50 on Mu-type opioid receptor [8] was 8.57; in assay [7], 9.00. Further, the Ratio Ki in the assay filed under Cavia porcellus stood at 40.
As for `C[C@H]1C2Cc3ccc(O)cc3[C@@]1(C)CCN2CCc1ccccc1`, the pKi in [1] was 8.70; at Mu-type opioid receptor [3], 9.70; in assay [4] it was 8.30. In addition, the pEC50 at Mu-type opioid receptor [8] is 7.57; in [7] it was 8.09. The Ratio Ki in the assay with CHO [2] was found to be 0.1; with CHO [5], 2.5.
Turning to `CC(C)=CCN1CC[C@@]2(C)c3cc(C(N)=O)ccc3C[C@@H]1[C@@H]2C` (relative stereo), the pKi was 8.25 in assay [1] and 6.66 in assay [4].
Regarding `CCC12CCN(CC3CC3)C(C(=O)c3ccc(O)cc31)C2C` (stereo not drawn), the negative-log Ki (pKi) on Mu-type opioid receptor [9] is 9.11; in assay [10] it was 8.47.
Consider `NC(=O)c1ccc2c3c1O[C@H]1C4NC5C(C[C@@]6(O)[C@H]7Cc8ccc(C(N)=O)c9c8[C@@]6(CCN7CC6CC6)[C@H]5O9)C4C[C@@]4(O)[C@@H](C2)N(CC2CC2)CC[C@]314` (stereo partly drawn), for which the pKi in assay [1] was 7.68; at Mu-type opioid receptor [3], 6.40; in [4], 6.00. Further, the results for the Ratio Ki in the assay on CHO [2] and in the assay with CHO [5] were 19 and 50, respectively.
For `C[C@@H]1[C@@H]2Cc3ccc(O)cc3[C@@]1(C)CCN2C[C@H]1CCCO1`, the pKi on Mu-type opioid receptor [9] is 8.40; in [10], 7.17; in assay [11], 8.82. Besides, the Ratio Ki in the assay listed under Cavia porcellus came to 45. In assay [7], this compound showed a pEC50 of 7.39.
With `CC1C2Cc3ccc(C(N)=O)cc3C1(C)CCN2CCc1ccccc1` (stereo not drawn), the negative-log Ki (pKi) in [1] is 9.26; at Mu-type opioid receptor [3] it was 10.82; in assay [4], 8.92. For the same compound, the pEC50 at Mu-type opioid receptor [8] was 8.28; in assay [7], 8.36. Also, the Ratio Ki stood at 0.03 with CHO [2] and 2 in the assay with CHO [5]. Further, the pIC50 in assay [12] is 6.19.
As to `COc1cccc(C2(O)CCCCC2CN(C)C)c1` (stereo not drawn) [TRAMADOL], the values for the pKi in [1] and in assay [4] were 7.85 and 8.03, respectively.
Take `CCC12CCN(CC3CC3)C(C(=O)c3ccc(C(N)=O)cc31)C2C` (stereo not drawn): the results for the pKi (at Mu-type opioid receptor [9]; in assay [10]) were 8.92 and 8.01, respectively. Moreover, the Ratio Ki in the assay listed under Cavia porcellus worked out at 14.
For the compound `CN(C)C[C@H]1CCCC[C@]1(O)c1cccc(C(N)=O)c1` (relative stereo), the figures for the negative logarithm of the Ki (pKi) (in assay [1]; at Mu-type opioid receptor [3]; in assay [4]) were 6.46, 8.02 and 5.62, respectively. Moreover, the Ratio Ki in the assay on CHO [2] turned out to be 0.03; in the assay with CHO [5], 7.
Regarding `NC(=O)c1ccc2c3c1O[C@H]1[C@@H](O)CC[C@@]4(O)[C@@H](C2)N(CC2CC2)CC[C@]314`, the pKi is 7.00 in [1], 8.15 on Mu-type opioid receptor [3] and less than 5.00 in [4]. The Ratio Ki with CHO [2] was 0.07.
Consider `NC(=O)c1ccc2c3c1O[C@H]1[C@H](O)CC[C@@]4(O)[C@@H](C2)N(CC2CC2)CC[C@]314`, for which the pKi in [1] is 7.52; at Mu-type opioid receptor [3], 8.60; in assay [4] it was less than 5.00. Besides, the Ratio Ki with CHO [2] is 0.08.
Compound `NC(=O)c1ccc2c3c1O[C@H]1C(=O)CC[C@@]4(O)[C@@H](C2)N(CC2CC2)CC[C@]314` had a pKi in assay [1] of 9.44. The figures for the Ratio Ki in the assay on CHO [2] and in the assay on CHO [5] were 0.065 and 50, respectively.
Regarding `CC1C2C(=O)c3ccc(C(N)=O)cc3C1(C)CCN2CC1CC1` (stereo not drawn), the pKi at Mu-type opioid receptor [9] was 8.85; in assay [10] it was 7.70. The pEC50 in assay [7] was 8.02.
Consider `Oc1ccc2c(c1)[C@@]13CCCC[C@@]1(O)[C@@H](C2)N(CC1CCC1)CC3` [BUTORPHANOL], for which, in assay [7], the pEC50 was 8.54.
